Measured values published in ChEMBL document CHEMBL1671856, “Chemical target validation studies of aminopeptidase in malaria parasites using alpha-aminoalkylphosphonate and phosphonopeptide inhibitors” (Antimicrob Agents Chemother, 2008).

Columns and labels:
Plasmodium falciparum [1] = assay: Antimalarial activity against Plasmodium falciparum 3D7 infected in O-positive human erythrocytes after 72 hrs; assay type: functional, organism-based; conditions: 3D7, 72 h
In short: (§1)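 Asynchronous asexual blood-stage P. falciparum 3D7 were cultured in O+ erythrocytes and exposed to compounds for 72 h. Growth was read by the spectrophotometric parasite lactate dehydrogenase absorbance assay. IC50 values were determined graphically from dose-response curves.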

[2] = target: T1, Leucine aminopeptidase (Plasmodium falciparum 3D7) (UniProt Q8IL11); assay: Inhibition of leucyl aminopeptidase activity in Plasmodium falciparum 3D7 at 10 uM using Leu-AMC as a substrate by spectrophotometer
T1 sequence (whole entry): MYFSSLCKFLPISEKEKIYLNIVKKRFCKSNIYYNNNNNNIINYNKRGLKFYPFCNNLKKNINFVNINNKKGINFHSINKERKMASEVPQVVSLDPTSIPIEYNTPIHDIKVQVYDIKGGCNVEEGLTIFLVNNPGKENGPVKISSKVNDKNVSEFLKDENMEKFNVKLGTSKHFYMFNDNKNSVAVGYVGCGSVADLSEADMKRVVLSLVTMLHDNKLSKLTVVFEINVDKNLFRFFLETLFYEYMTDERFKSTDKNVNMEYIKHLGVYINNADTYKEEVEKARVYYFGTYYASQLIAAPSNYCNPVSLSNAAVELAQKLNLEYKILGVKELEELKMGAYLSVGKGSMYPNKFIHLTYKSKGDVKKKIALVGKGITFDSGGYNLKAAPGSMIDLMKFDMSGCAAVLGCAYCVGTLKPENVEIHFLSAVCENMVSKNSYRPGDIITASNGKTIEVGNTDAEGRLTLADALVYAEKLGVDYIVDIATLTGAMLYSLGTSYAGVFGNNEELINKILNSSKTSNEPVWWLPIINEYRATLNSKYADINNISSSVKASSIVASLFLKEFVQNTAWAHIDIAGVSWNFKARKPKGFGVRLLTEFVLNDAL
In short: (§2)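 Cytosolic extract came from free parasites released from infected erythrocytes, then three freeze-thaw cycles and centrifugation at 12,000 x g, 4°C, 20 min. Extract (25 µg/ml final) was preincubated with 0.1 or 10 µM inhibitor in 50 mM Tris-Cl pH 8.0, with or without 1 mM CoCl2, for 15 min at 37°C. Leu-AMC or Ala-AMC (10 µM final) was added. AMC release was read over 30 min (ex 370/em 440 nm).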

[3] = target: T1, Leucine aminopeptidase (Plasmodium falciparum 3D7); assay: Inhibition of leucyl aminopeptidase activity in Plasmodium falciparum 3D7 at 0.1 uM using Leu-AMC as a substrate by spectrophotometer; in short: as §2
Plasmodium falciparum [4] = assay: Inhibition of alanyl aminopeptidase activity in Plasmodium falciparum 3D7 at 10 uM using Ala-AMC as a substrate by spectrophotometer; in short: as §2
Plasmodium falciparum [5] = assay: Inhibition of alanyl aminopeptidase activity in Plasmodium falciparum 3D7 at 0.1 uM using Ala-AMC as a substrate by spectrophotometer; in short: as §2
[6] = target: T1, Leucine aminopeptidase (Plasmodium falciparum 3D7); assay: Inhibition of leucyl aminopeptidase activity in Plasmodium falciparum 3D7 at 10 uM using Leu-AMC as a substrate by spectrophotometer in presence of 1 mM CoCl2
[7] = target: T1, Leucine aminopeptidase (Plasmodium falciparum 3D7); assay: Inhibition of leucyl aminopeptidase activity in Plasmodium falciparum 3D7 at 0.1 uM using Leu-AMC as a substrate by spectrophotometer in presence of 1 mM CoCl2
[8] = Inhibition of porcine kidney leucyl aminopeptidase; design: species or system Sus scrofa
Aminopeptidase N = target: T2, Aminopeptidase N (Sus scrofa, UniProt P15145); assay: Inhibition of pig kidney microsomal aminopeptidase N
T2 sequence (P15145 whole entry): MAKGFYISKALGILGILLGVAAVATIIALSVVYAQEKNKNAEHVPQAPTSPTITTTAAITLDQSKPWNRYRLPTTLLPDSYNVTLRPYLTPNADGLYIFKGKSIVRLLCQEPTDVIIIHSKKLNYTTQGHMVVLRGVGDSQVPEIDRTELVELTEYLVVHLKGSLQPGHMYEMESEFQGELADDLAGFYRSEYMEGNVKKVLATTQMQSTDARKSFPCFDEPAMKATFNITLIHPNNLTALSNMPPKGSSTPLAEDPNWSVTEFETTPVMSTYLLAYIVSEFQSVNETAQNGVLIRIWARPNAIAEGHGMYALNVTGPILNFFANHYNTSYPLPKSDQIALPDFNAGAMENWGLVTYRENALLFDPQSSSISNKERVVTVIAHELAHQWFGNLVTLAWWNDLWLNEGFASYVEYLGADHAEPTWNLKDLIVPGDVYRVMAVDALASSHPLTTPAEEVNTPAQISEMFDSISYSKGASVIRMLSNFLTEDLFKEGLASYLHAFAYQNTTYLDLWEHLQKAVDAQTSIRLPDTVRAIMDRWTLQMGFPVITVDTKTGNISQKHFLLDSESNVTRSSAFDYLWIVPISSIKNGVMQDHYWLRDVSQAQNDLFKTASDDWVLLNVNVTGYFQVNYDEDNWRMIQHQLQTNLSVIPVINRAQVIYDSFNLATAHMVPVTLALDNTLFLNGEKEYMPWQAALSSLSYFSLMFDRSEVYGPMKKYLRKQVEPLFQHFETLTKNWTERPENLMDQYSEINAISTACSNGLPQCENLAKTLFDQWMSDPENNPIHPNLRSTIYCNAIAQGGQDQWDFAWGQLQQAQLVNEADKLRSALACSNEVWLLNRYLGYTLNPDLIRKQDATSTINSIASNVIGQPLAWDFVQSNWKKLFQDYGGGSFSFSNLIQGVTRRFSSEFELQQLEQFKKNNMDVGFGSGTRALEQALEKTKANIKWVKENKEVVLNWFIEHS

Plasmodium falciparum [9] = assay: Antimalarial activity against Plasmodium falciparum 3D7 infected in O-positive human erythrocytes assessed as growth inhibition by LDH assay; assay type: functional; in short: as §1
[10] = target: T1, Leucine aminopeptidase (Plasmodium falciparum 3D7); assay: Inhibition of leucyl aminopeptidase activity in Plasmodium falciparum 3D7 harboring tPfAP-M17 gene at 0.1 uM using Leu-AMC as a substrate by spectrophotometer in presence of 1 mM CoCl2

Row | Compound | IC50 (Plasmodium falciparum [1]) [µM] | inhibition [2] [%] | inhibition (INH) (Plasmodium falciparum [9]) [%] | also measured
1 | CC(CCNC(=O)C(N)Cc1ccccc1)P(=O)(O)O (stereo unspecified) | 135 | 4 |  | inhibition [3]: 0%; inhibition at 10 µM (Plasmodium falciparum [4]): 0%; inhibition at 0.1 µM (Plasmodium falciparum [5]): 0%; inhibition [6]: 0%; inhibition [7]: 1%
2 | N[C@@H](C1CCCCC1)P(=O)(O)O | 54 | 12 |  | inhibition [3]: 0%; inhibition at 10 µM (Plasmodium falciparum [4]): 8%; inhibition at 0.1 µM (Plasmodium falciparum [5]): 2%; Ki [8]: 7.89 µM; Ki (Aminopeptidase N): 161 µM; inhibition [6]: 67%; inhibition [7]: 50%
3 | NC(c1ccc2ccccc2c1)C(O)P(=O)(O)O (stereo unspecified) | > 128 | 17 | 11 | 
4 | CCC(CC)[C@H](N)P(=O)(O)O | > 256 | 10 | 15 | 
5 | CC(C)C[C@H](N)[C@@H](N)P(=O)(O)O | > 256 | 6 | 14 | 
6 | Cl.NC(Cc1ccccc1)C(=O)NCCC(O)P(=O)(O)O (stereo unspecified) | > 256 | 9 | 10 | 
7 | CC(C)C(NC(=O)C(N)Cc1ccccc1)P(=O)(O)O (stereo unspecified) | > 256 | 12 | 7 | 
8 | N[C@H](C1CCCCC1)P(=O)(O)O | > 256 | 8 | 7 | Ki [8]: 6.96 µM; Ki (Aminopeptidase N): > 2000 µM
9 | CCC(C)C(N)C(O)P(=O)(O)O (stereo unspecified) | > 256 | 5 | 1 | 
10 | CCC(CC)[C@@H](N)P(=O)(O)O | > 256 | 6 | 0 | 
11 | NC(c1ccccc1)C(O)P(=O)(O)O (stereo unspecified) | > 256 | 5 | 0 | 
12 | CC(C)C[C@@H](N)P(=O)(O)O | > 256 | 2 | 1 | Ki (Aminopeptidase N): 53 µM
13 | NC(CCc1ccccc1)P(=O)(O)O (racemic) | 22 | 93 |  | inhibition [3]: 15%; inhibition at 10 µM (Plasmodium falciparum [4]): 95%; inhibition at 0.1 µM (Plasmodium falciparum [5]): 15%; Ki [8]: 0.14 µM; inhibition [6]: 92%; inhibition [7]: 41%; inhibition [10]: 27%
14 | NC(CCc1ccccc1)P(=O)(O)Oc1ccccc1 (racemic) | 25 | 90 |  | inhibition [3]: 8%; inhibition at 10 µM (Plasmodium falciparum [4]): 92%; inhibition at 0.1 µM (Plasmodium falciparum [5]): 12%; inhibition [6]: 73%; inhibition [7]: 19%
15 | COc1ccc(C(N)P(=O)(O)O)cc1O (racemic) | 65 | 39 |  | inhibition [3]: 5%; inhibition at 10 µM (Plasmodium falciparum [4]): 43%; inhibition at 0.1 µM (Plasmodium falciparum [5]): 0%; inhibition [6]: 71%; inhibition [7]: 46%
16 | NC(CC1CCCCC1)P(=O)(O)O (racemic) | 119 | 27 |  | inhibition [3]: 3%; inhibition at 10 µM (Plasmodium falciparum [4]): 20%; inhibition at 0.1 µM (Plasmodium falciparum [5]): 0%; Ki [8]: 0.75 µM; Ki (Aminopeptidase N): 54.7 µM; inhibition [6]: 69%; inhibition [7]: 21%
17 | COc1ccc(C(N)P(=O)(O)O)cc1OC (racemic) | 53 | 71 |  | inhibition [3]: 6%; inhibition at 10 µM (Plasmodium falciparum [4]): 76%; inhibition at 0.1 µM (Plasmodium falciparum [5]): 0%; inhibition [6]: 70%; inhibition [7]: 20%
18 | COc1ccc(C(N)P(=O)(O)O)cc1 (racemic) | 57 | 43 |  | inhibition [3]: 2%; inhibition at 10 µM (Plasmodium falciparum [4]): 52%; inhibition at 0.1 µM (Plasmodium falciparum [5]): 2%; inhibition [6]: 73%; inhibition [7]: 38%
19 | NC(c1cccc(O)c1)P(=O)(O)O (racemic) | > 256 | 6 | 34 | 
20 | NC(CC1CCCC1)P(=O)(O)O (racemic) | > 256 | 37 | 17 | 

Row | Compound | IC50 (Plasmodium falciparum [1]) [µM] | inhibition [2] [%] | inhibition (INH) (Plasmodium falciparum [9]) [%] | also measured
21 | NC(c1ccc(O)cc1)P(=O)(O)O (racemic) | > 256 | 8 | 14 | 
22 | NC(C1CCC1)P(=O)(O)O (racemic) | > 256 | 6 | 8 | 
23 | NC(c1ccc(O)c(O)c1)P(=O)(O)O (racemic) | > 256 | 7 | 5 | 
24 | NC(Cc1ccc(O)cc1)P(=O)(O)O (racemic) | > 256 | 8 | 1 | 
25 | NC(C1CC1)P(=O)(O)O (racemic) | > 256 | 6 | 0 | 
26 | CCC(C)C(N)P(=O)(O)O (stereo in doubt; D28) [listing 1 of 2 here] | > 256 |  | 22 | 
27 | CCC(C)C(N)P(=O)(O)O (stereo in doubt; D28) [listing 2 of 2 here] |  | 9 |  | 
28 | CCC(C)C(N)P(=O)(O)O (stereo in doubt; D29) [listing 1 of 2 here] |  |  | 0 | 
29 | CCC(C)C(N)P(=O)(O)O (stereo in doubt; D29) [listing 2 of 2 here] |  | 9 |  | 
30 | CCCC(C)C(N)P(=O)(O)O (stereo in doubt; D30) [listing 1 of 2 here] | > 256 |  | 14 | 
31 | CCCC(C)C(N)P(=O)(O)O (stereo in doubt; D30) [listing 2 of 2 here] |  | 11 |  | 
32 | CCCC(C)C(N)P(=O)(O)O (stereo in doubt; D31) [listing 1 of 2 here] |  |  | 2 | 
33 | CCCC(C)C(N)P(=O)(O)O (stereo in doubt; D31) [listing 2 of 2 here] |  | 3 |  | 
34 | CCCCC(CC)C(N)P(=O)(O)O (stereo in doubt; D32) [listing 1 of 2 here] |  |  | 0 | 
35 | CCCCC(CC)C(N)P(=O)(O)O (stereo in doubt; D32) [listing 2 of 2 here] |  | 1 |  | 
36 | CCCCC(CC)C(N)P(=O)(O)O (stereo in doubt; D33) [listing 1 of 2 here] | > 256 |  | 17 | 
37 | CCCCC(CC)C(N)P(=O)(O)O (stereo in doubt; D33) [listing 2 of 2 here] |  | 11 |  | 
38 | CC(C)C[C@H](N)P(=O)(O)O [LEUCINE PHOSPHONIC ACID] | > 128 | 15 | 30 | inhibition [3]: 0%; inhibition at 10 µM (Plasmodium falciparum [4]): 24%; inhibition at 0.1 µM (Plasmodium falciparum [5]): 0%; inhibition [6]: 52%; inhibition [7]: 9%
39 | CC(C)C[C@H](NC(=O)[C@@H](O)[C@H](N)Cc1ccccc1)C(=O)O [UBENIMEX] |  | 98 |  | inhibition [3]: 33%; inhibition at 10 µM (Plasmodium falciparum [4]): 97%; inhibition at 0.1 µM (Plasmodium falciparum [5]): 29%; inhibition [6]: 93%; inhibition [7]: 6%; inhibition [10]: 47%
